Read-outs that look alike come from different tables or passages of the source.
Assays:
plasma protein (albumin) = format: in vitro ADME, human; conditions: surface plasmon resonance, in vitro on blood samples taken prior to dosing; across all hepatic function groups
[1] = Safety and tolerability of a single 0.5 mg dose; format: in vivo, human; conditions: single s.c. 0.5 mg
Method in brief: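 After one 0.5 mg s.c. thigh dose, participants stayed in-house ≥5 days, then had visits on days 7, 8, 15, 22 and 29 and follow-up on day 36. Monitoring covered adverse events, hypoglycaemic episodes, haematology, biochemistry (amylase, lipase), coagulation, calcitonin, urinalysis, vital signs, physical examination, ECG and fasting plasma glucose.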

[2] = cited from earlier work
[3] = format: in vivo, human
Method in brief: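 Adults with normal hepatic function or mild, moderate or severe impairment (Child–Pugh), matched for age, sex and weight, each got one 0.5 mg s.c. thigh injection by pen. Plasma was sampled from pre-dose to 840 h and stored at −20°C. Proteins were precipitated, then LC‐MS/MS (0.729–60.8 nmol/L, analogue internal standard). AUC by non-compartmental methods; CL/F = dose/AUC0‐∞. Group ratios vs normal, with 90% CI.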

[4] = human, single s.c. 0.5 mg, mild hepatic impairment, n = 8

median fraction of unbound semaglutide (plasma protein (albumin)): < 1%
AUC0‐last, ER (90% CI) vs no impairment ([3]; estimated ratio mild impairment/no impairment): 0.96 (0.76, 1.20)
Cmax, ER (90% CI) vs no impairment ([3]; estimated ratio mild impairment/normal function): 0.99 (0.80, 1.23)
AUC0‐∞, ER (90% CI) vs no impairment ([3]; estimated ratio mild impairment/normal function, single s.c. 0.5 mg): 0.95 (0.77, 1.16)
AUC0‐last, ER (90% CI) vs no impairment ([3]; estimated ratio moderate impairment/no impairment): 1.03 (0.92, 1.15)
Cmax, ER (90% CI) vs no impairment ([3]; estimated ratio moderate impairment/normal function): 1.02 (0.88, 1.18)
AUC0‐∞, ER (90% CI) vs no impairment ([3]; estimated ratio moderate impairment/normal function, single s.c. 0.5 mg): 1.02 (0.93, 1.12)
AUC0‐last, ER (90% CI) vs no impairment ([3]; estimated ratio severe impairment/no impairment): 0.93 (0.77, 1.13)
Cmax, ER (90% CI) vs no impairment ([3]; estimated ratio severe impairment/normal function): 1.15 (0.89, 1.48)
AUC0‐∞, ER (90% CI) vs no impairment ([3]; estimated ratio severe impairment/normal function, single s.c. 0.5 mg): 0.97 (0.84, 1.12)
AUC0‐last, estimated mean ([3]; human, single s.c. 0.5 mg, plasma LC-MS/MS, no hepatic impairment, n = 18): 2731 nmol^×h/L
AUC0‐last, estimated mean [3, 4]: 2621 nmol^×h/L
Tmax, median [3, 4]: 65.9 h
AUC0‐last, estimated mean ([3]; human, single s.c. 0.5 mg, moderate hepatic impairment, n = 10): 2807 nmol^×h/L
AUC0‐last, estimated mean ([3]; human, single s.c. 0.5 mg, severe hepatic impairment, n = 7): 2539 nmol^×h/L
CL/F, geometric mean (CV) ([3]; total apparent clearance, CV in %, severe hepatic impairment, n = 7): 0.043 (10.0) L/h
SMILES: CC[C@H](C)[C@H](NC(=O)[C@H](Cc1ccccc1)NC(=O)[C@H](CCC(=O)O)NC(=O)[C@H](CCCCNC(=O)COCCOCCNC(=O)COCCOCCNC(=O)CC[C@H](NC(=O)CCCCCCCCCCCCCCCCC(=O)O)C(=O)O)NC(=O)[C@H](C)NC(=O)[C@H](C)NC(=O)[C@H](CCC(N)=O)NC(=O)CNC(=O)[C@H](CCC(=O)O)NC(=O)[C@H](CC(C)C)NC(=O)[C@H](Cc1ccc(O)cc1)NC(=O)[C@H](CO)NC(=O)[C@H](CO)NC(=O)[C@@H](NC(=O)[C@H](CC(=O)O)NC(=O)[C@H](CO)NC(=O)[C@@H](NC(=O)[C@H](Cc1ccccc1)NC(=O)[C@@H](NC(=O)CNC(=O)[C@H](CCC(=O)O)NC(=O)C(C)(C)NC(=O)[C@@H](N)Cc1cnc[nH]1)[C@@H](C)O)[C@@H](C)O)C(C)C)C(=O)N[C@@H](C)C(=O)N[C@@H](Cc1c[nH]c2ccccc12)C(=O)N[C@@H](CC(C)C)C(=O)N[C@H](C(=O)N[C@@H](CCCNC(=N)N)C(=O)NCC(=O)N[C@@H](CCCNC(=N)N)C(=O)NCC(=O)O)C(C)C [semaglutide]
serious adverse events or events leading to participant withdrawal ([1]; all groups): No serious adverse events
severe hypoglycaemic episodes ([1]; all groups): No severe hypoglycaemic episodes
changes in vital signs, clinical laboratory assessments, physical examination or ECG ([1]; normal or impaired hepatic function): No clinically relevant changes
exposure in people with renal impairment vs normal renal function ([2]; after adjusting for specific baseline characteristics): comparable
administered dose excreted in urine as intact semaglutide ([2]; human, radioactive‐labelled compound): 3.1%

Source: article PMC5873441 (Diabetes, Obesity & Metabolism, 2018)
